SR-BI DiI-HDL act: enhances SR-BI lipid uptake from DiI-HDL | CHO ldlA[mSR-BI] cells, DiI-HDL uptake fluorescence, 3 h; 100 = double the neutral-control signal | activation, % at 12.5 µM | hit rate 0.096% among 320,000 | AID 504775;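 active = mean replicate activation of at least 60% and every replicate at or above 60%; inconclusive = mean or all-replicate condition met, but not both; inactive = mean below 60% and not all replicates reaching 60%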;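 note: 0% = median plate neutral-control signal and 100% = twice that signal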
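Assay system: LDL receptor-deficient CHO ldlA cells overexpressing murine SR-BI / Medium: BSA-supplemented, HEPES-buffered Ham's F12, pH 7.4 / Probe or stimulus: DiI-labelled HDL at 10 µg/mL final / Timing: compound with DiI-HDL co-incubation, 3 h at 37 °C / Technique: bottom-read cell fluorescence after medium removal, ex 550/em 595 nm / Measure: HDL uptake via cellular fluorescence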
CAL PDZ FP-1: blocks peptide binding to human CAL PDZ domain | Q9HD26 | purified CAL PDZ, TMR-peptide fluorescence polarization, 1 h | inhibition, % at 20 µM | hit rate 0.02% among 330,000;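 active = highest replicate inhibition of at least 40%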;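 note: plate controls were DMSO neutral control wells for no effect and unlabeled competitor peptide control wells for full effect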
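Test system: tagged CAL PDZ domain / Buffer or medium: sodium phosphate/NaCl buffer pH 7.4 with TCEP, IgG, Thesit / Reagent: TMR-labelled reporter peptide T*-PRC34 bound in PDZ groove / Compound dosing: single point, 20 µM / Schedule: 1 h incubation at room temperature before polarization reading / Technique: fluorescence polarization (mP) / Benchmarks: unlabelled peptide, DMSO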
SR-BI DiI inh: mouse SR-BI HDL lipid transfer inhibition; inhibition, % at 12.5 µM; ldlA[mSR-BI] CHO cells, DiI-HDL uptake fluorescence, 3 h; hit rate 0.96% among 320,000;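 active = mean replicate inhibition of at least 70% and a set share of replicates each scoring 70 or more; inconclusive = meets just one of the two criteria; inactive = fails both criteria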;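 note: 0% = median of neutral control wells and 100% = median of positive control wells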
Target sequence (Q61009 whole entry, looked up): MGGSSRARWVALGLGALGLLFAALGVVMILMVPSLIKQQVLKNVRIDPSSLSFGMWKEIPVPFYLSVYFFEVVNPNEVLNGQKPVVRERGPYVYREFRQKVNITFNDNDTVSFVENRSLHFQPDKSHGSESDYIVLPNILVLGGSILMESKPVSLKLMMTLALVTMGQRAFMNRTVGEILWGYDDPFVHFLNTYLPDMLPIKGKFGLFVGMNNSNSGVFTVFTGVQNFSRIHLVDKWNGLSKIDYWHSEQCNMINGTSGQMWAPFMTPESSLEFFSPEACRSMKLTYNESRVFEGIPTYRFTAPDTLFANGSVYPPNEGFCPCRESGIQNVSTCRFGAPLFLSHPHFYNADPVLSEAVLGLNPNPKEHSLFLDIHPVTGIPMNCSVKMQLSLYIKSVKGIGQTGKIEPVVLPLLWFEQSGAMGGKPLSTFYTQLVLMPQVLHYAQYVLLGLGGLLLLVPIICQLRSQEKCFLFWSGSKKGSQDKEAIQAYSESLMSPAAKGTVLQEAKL
ATG4B inh: ATG4B (human) cysteine protease inhibition; hit rate 0.51% among 340,000; inhibition, % at 8.33 µM; ATG4B cleavage of LC3-PLA2, NBD-HPC fluorescence, 1 h; AID 504462; in the data active = inhibition above about 40%
CAL PDZ FP-2: blocks peptide binding to the human CAL PDZ domain. purified CAL PDZ, TMR-peptide fluorescence polarization, 1 h. inhibition, % at 24.9 µM. hit rate 0.92% among 300,000. AID 602252;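 active = mean inhibition of at least 30% with at least half of replicates also reaching 30%; inconclusive = no clear call, values can overlap the other calls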;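 note: 0% = DMSO neutral control and 100% = excess unlabeled competitor peptide PRC23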
DiI quencher: quenches DiI-HDL fluorescence, an SR-BI assay artifact; shares compounds with SR-BI DiI inh; cell-free DiI-HDL fluorescence quenching, 30 min; AC50, µM (top dose mostly 35 µM), for the others: at the highest dose activity change, negative = quenching; hit rate 20% among 470;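 active = quenching, a falling signal, with AC50 below a set limit tied to the top valid dose, actives reach about 32 µM in these data; inconclusive = no clear call, values can overlap the other calls; inactive = rising signal, and the rest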
ATG4B conf: ATG4B (human) inhibition, single-dose confirmed. ATG4B protease fluorescent substrate cleavage assay. shares compounds with ATG4B inh. hit rate 92% among 320. inhibition, % at 8.33 µM. AID 504757; in the data active = inhibition above about 39%
PLA2 counter: PLA2 (human) inhibition in ATG4B counter-screen | shares compounds with ATG4B inh | purified PLA2, NBD-C6-HPC fluorescence, 45 min | inhibition, % at 8.33 µM | hit rate 66% among 1,600; in the data active = inhibition above about 50%
Target sequence (P04054 whole entry, looked up): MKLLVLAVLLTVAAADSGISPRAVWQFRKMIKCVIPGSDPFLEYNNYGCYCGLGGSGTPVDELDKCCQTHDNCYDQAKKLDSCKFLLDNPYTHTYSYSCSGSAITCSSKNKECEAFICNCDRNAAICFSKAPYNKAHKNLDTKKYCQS
* hit, by the source's call; i = inactive; ? = inconclusive; nt = no result given. The list is not random: actives were taken first. Their share in the collection is about 2.3%.

SMILES	SR-BI DiI-HDL act	CAL PDZ FP-1	SR-BI DiI inh	ATG4B inh	CAL PDZ FP-2	DiI quencher	others
NS(=O)(=O)c1ccc(NC(=O)c2ccc(Cl)c(S(=O)(=O)NCc3ccco3)c2)cc1	-37	-3	37	-63	-10	nt
CCOc1ccccc1NC(=O)C(CC(C)C)NC(=O)C1CCC(C)CC1 (configuration not stated)	-80	-2	80*	1	-1	-3%
CC(C)C(=O)N1CCc2cc(-c3csc(N)n3)ccc21	-79	-2	79*	-5	-3	-15%
O=C(N[C@H](Cc1ccc(Cl)cc1)C(=O)O)OCC1c2ccccc2-c2ccccc21	6	-8	-6	78*	-8	nt	PLA2 counter=86*
CN(C)C(=O)c1ccc(-n2nc(C(F)(F)F)c3c2CCCC3)cc1	-83	nt	83*	-1	-3	-5%
Cc1ccc(NC(=O)c2cc(S(=O)(=O)N3CCOCC3)c(Br)s2)cc1	-73	-2	?	-14	-4	3%
Oc1csc(Cc2nc(-c3ccc4ccccc4c3)cs2)n1	-70	0	?	-10	-3	16µM*
Cc1ccc(S(=O)(=O)N(C)c2ccc(OC(=O)CN3C(=O)NC4(CCCC4)C3=O)cc2)cc1C	17	-2	-17	7	-2	nt
COc1ccc(C2c3sc(=O)[nH]c3SC3C4CCC(C4)C23)cc1OC (configuration not stated)	-72	-1	?	7	-4	-9%
CC(=O)Nc1nc(-c2ccccc2)nc(-c2ccccc2OC(C)=O)n1	-75	-2	?	1	-3	4%
O=C(Nc1ccc(S(=O)(=O)Nc2ncccn2)cc1)C1=NN(c2ccccc2)C(=O)CC1	nt	-4	nt	-14	0	nt
CC1(C)Cc2c(sc3nc4n(-c5ccccc5)cnn4c(=O)c23)CO1	6	-1	-6	-1	-5	nt
O=C(C1CCCN1S(=O)(=O)c1ccc(Cl)cc1)N1CCCCC1 (configuration not stated)	5	0	-5	-2	nt	nt
COc1cccc(C=Nc2ccccc2C(=O)Nc2nccs2)c1OC	3	0	-3	10	nt	nt
O=C(Nc1ccccc1F)c1ccc2c(c1)CCN2S(=O)(=O)c1ccccc1	-53	-1	53	34	2	-1%
O=C(CN1CCN(c2ncc(C(F)(F)F)cc2Cl)CC1)NCCNc1ncc(C(F)(F)F)cc1Cl	-75	0	75*	-3	-1	-1%
CCOC(=O)c1c(Nc2nc(C)c(C(=O)NC)s2)sc(C)c1C	-93	-1	93*	-10	-5	-14%
CCOc1ccccc1NC(=O)N1C2CCCC1CC(NC(=O)C1CC1)C2 (configuration not stated)	-7	-1	7	-13	-7	0%
CC1=Nc2ccccc2/C1=C/c1sc(=S)n(-c2cccc(C(=O)O)c2)c1O	6	0	-6	60*	-4	nt	PLA2 counter=85*
Cc1c(NC(=O)COC(=O)c2ccccc2Cl)c(=O)n(-c2ccccc2)n1C	12	0	-12	-3	3	nt
Cc1ccsc1/C=C/C1=Cc2c(sc(NC(=O)CSc3n[nH]c(N)n3)c2C#N)C(C)(C)C1	-12	-1	12	66*	-3	nt	PLA2 counter=52*
CCC(=O)OCC(=O)c1cc(C)n(-c2ccc(Br)cc2)c1C	5	-1	-5	-4	-1	nt
CC(=O)c1cccc(NC(=O)CN(C)S(=O)(=O)c2cccc3nsnc23)c1	-11	-3	11	0	-3	nt
CC1CCCCN1CCCNC(=O)c1ccc2nc(N3CCCCC3)sc2c1 (configuration not stated)	-9	0	9	-13	-2	nt
O=C(C1=COCCO1)N(Cc1nnc(-c2ccccc2Cl)o1)C1CC1	-75	0	?	-8	2	-3%
SMILES	SR-BI DiI-HDL act	CAL PDZ FP-1	SR-BI DiI inh	ATG4B inh	CAL PDZ FP-2	DiI quencher	others
Cc1ccccc1NC(=O)NCC1CCN(c2ccc(S(=O)(=O)N3CCOCC3)cc2)CC1	-82	0	82*	-8	nt	-2%
O=C(c1cccc(Cl)c1)N1CCC2CC1c1cc(-c3ccccc3)ccc12 (configuration not stated)	-13	0	13	-2	-7	-5%
Cc1c(Cl)c([N+](=O)[O-])nn1CCCC(=O)Nc1sc2c(c1C#N)CCC2	-20	-3	20	49*	-1	nt	PLA2 counter=65*
Cc1ccc(NC(=O)c2ccc3c(c2)CCN3S(C)(=O)=O)cc1C	-70	-1	?	-5	-3	0%
CC(=O)c1cccc(Nc2nc(-c3cccnc3)cs2)c1	-23	0	23	-14	-3	nt
COc1ccc(C(=O)Nc2ccc(N3CCCCCC3)cc2)cc1S(=O)(=O)N1CCOCC1	-56	-2	56	-26	-3	nt
CCCCOc1ccc(-c2cn3ccccc3n2)cc1[N+](=O)[O-]	-13	-3	13	45*	-1	nt	PLA2 counter=48
CCOC(=O)C(=O)Nc1nc(-c2ccc3c(c2)CCN3C(=O)C2CC2)c(C)s1	-56	-3	56	18	2	-11%
CNC(=O)c1sc2nc(-c3ccc(OC)cc3)cn2c1C	-10	-1	10	-11	2	nt
O=C(COC(=O)/C=C/c1ccc(F)cc1)Nc1cc(C(F)(F)F)ccc1N1CCOCC1	23	-3	-23	-4	-4	nt
FC(F)(F)c1cccc(NC(=S)NCc2ccccc2)c1	-6	0	6	59*	-1	nt	PLA2 counter=62*
CCc1nc(N2CCN(C(=S)NCCCOC)CC2)c2c3c(sc2n1)CCCC3	-88	0	88*	72*	4	0%	PLA2 counter=80*
CCc1ccccc1OCC(=O)Nc1cc(S(=O)(=O)N(CC)CC)ccc1N1CCOCC1	-33	0	33	54*	7	nt	PLA2 counter=92*
CCN1/C(=C\C=C(C(C)=O)C(C)=O)Sc2ccccc21	-37	0	37	7	-5	nt
O=C(Nc1ccc(-c2nc3ccccc3o2)cc1)c1cc(-n2cnnc2)ccc1Cl	-73	-4	?	-23	nt	8%

Bioassay records: PubChem, several laboratories
